# The list is not random: actives were taken first. Their share in the collection is about 2.8%.
# NPY-Y1 antag: NPY-Y1 (human) receptor antagonism | actives 1% (n = 200,000) | HEK293-CNG Y1 cells, membrane potential fluorescence; NPY at EC95, then isoproterenol | inhibition, % at 3.6 µM | AID 1040 | P25929;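 active = inhibition above the campaign mean inhibition of all tested compounds plus 3 SD, cut at about 20% in these data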;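 note: 0% = DMSO wells given NPY plus isoproterenol and 100% = isoproterenol alone without NPY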
# Target sequence (P25929 whole entry, looked up): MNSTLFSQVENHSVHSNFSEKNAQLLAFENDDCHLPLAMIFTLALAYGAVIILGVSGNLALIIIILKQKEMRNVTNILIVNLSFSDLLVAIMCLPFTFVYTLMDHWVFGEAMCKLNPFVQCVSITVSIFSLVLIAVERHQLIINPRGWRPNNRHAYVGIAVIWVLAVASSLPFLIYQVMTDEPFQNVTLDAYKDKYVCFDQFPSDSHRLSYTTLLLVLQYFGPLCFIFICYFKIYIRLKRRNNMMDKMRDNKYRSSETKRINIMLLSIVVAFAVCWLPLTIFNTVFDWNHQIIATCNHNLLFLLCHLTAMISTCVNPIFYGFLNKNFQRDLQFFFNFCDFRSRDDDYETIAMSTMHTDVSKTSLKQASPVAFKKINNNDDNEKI
#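 material = HEK293 cells with Y1 receptor plus CNG channel | also added = NPY 25 nM then isoproterenol 1 µM plus Ro 20-1724 25 µM | schedule = dye 3 h, compound 60 min room temperature, stimulation 45 min | measured by = membrane potential fluorescence | benchmarks = high control isoproterenol alone, low control NPY with isoproterenol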
# NPY-Y2 antag: NPY-Y2 (human) receptor antagonism | P49146 | NPY-Y2 expressing cells, antagonist mode | inhibition, % at 2.7 µM | actives 0.99% (n = 140,000) | AID 793; in the data active = inhibition above about 17%;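 note: 0% = vehicle with agonist challenge and 100% = reference antagonist with challenge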
# NPY-Y1 PAM-ag: human NPY-Y1 potentiation or agonism, primary screen; P25929; activation, % at 3.6 µM; actives 0.37% (n = 220,000); NPY-Y1 expressing cells, potentiator/agonist activation; AID 1304; in the data active = activation above about 33%, passing the limit was not always enough;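 note: cells stimulated with NPY at EC10 then isoproterenol at EC100; 0% = low agonist plus stimulus and 100% = saturating agonist plus stimulus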
# EP2 mod: modulates human prostaglandin E2 receptor EP2 signaling. P43116. EP2-expressing cells, cAMP HTRF FRET, PGE2 co-stimulation. induction, % at 25 µM. actives 0.83% (n = 260,000). AID 940;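 active = compounds whose cAMP rise, as percent of the full-agonist control response, exceeds 60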;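 note: rat C6 glioma line stably carrying human EP2 under a CMV promoter; the protocol text gives 20 µM as final concentration; 100% = response of wells given 1 µM PGE2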
# EP2 antag: blocks the human prostaglandin E2 receptor EP2; inhibition, % at 25 µM; AID 1422; actives 0.52% (n = 260,000); C6 glioma cells expressing human EP2, cAMP TR-FRET; cells stimulated with saturating PGE2; P43116;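 active = percent inhibition above 40 after rounding to a whole number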;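 note: rat C6 glioma host cells with rolipram phosphodiesterase inhibitor present; the protocol text gives 20 µM as final concentration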
# NPY-Y2 PAM-ag: potentiators or agonists of human neuropeptide Y receptor Y2. P49146. cells expressing NPY-Y2, potentiator/agonist read-out. AID 1359. actives 0.45% (n = 220,000). activation, % at 3.6 µM; in the data active = activation above about 27%;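 note: cells stimulated with NPY near EC25 plus isoproterenol at EC100; 0% = vehicle plus submaximal agonist and 100% = vehicle plus saturating agonist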
# EP2 cAMP induct: human EP2 receptor cAMP induction, negative in counter-screens; shares compounds with EP2 mod; C6 glioma EP2 cells, cAMP HTRF induction; plus low (about EC15) PGE2 agonist; calls only at 20 µM (by protocol); actives 47% (n = 1,300);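 active = cAMP induction above 50% in the main assay while under 30% in all four parallel counter assays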;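 note: rat C6 glioma cells stably expressing human EP2 receptor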
# Active calls of the source: *; i = inactive; . = not tested or not shown; + = active, no number.
SMILES,NPY-Y1 antag,NPY-Y2 antag,NPY-Y1 PAM-ag,EP2 mod,EP2 antag,NPY-Y2 PAM-ag,EP2 cAMP induct
COc1ccc(C(=O)N(CC(=O)NCC2CCCO2)Cc2ccccc2F)cc1OC (centres undefined),.,.,.,5,12,.,.
CCOC(=O)C1=C(N)OC2=C(C(=O)CC(C)(C)C2)C1c1ccc(F)cc1 (centres undefined),.,.,.,14,12,.,.
CCOc1cccc(CNc2ccc(O)cc2)c1OCc1ccc(Cl)cc1,-7,-1,-3,77*,12,-2,+
CC(=O)Nc1ccc2nc(-c3ccc(Br)o3)[nH]c2c1,7,2,-12,-14,8,4,.
CC1CCN(c2nc3c(c(=O)[nH]2)CCN(Cc2ccc(O)cc2)C3)CC1,.,.,.,-35,1,.,.
COc1ccc(OC)c(-c2cnc(OC(C)(C)C)nc2OC(C)(C)C)c1,0,12,19,70*,8,0,i
CCN(CC)c1ncc(CN2CC(CN3CCOCC3)c3ccccc32)s1 (centres undefined),.,.,.,-23,6,.,.
COc1ccccc1-n1c(SCC(=O)NC2CCCC2)nnc1-c1ccco1,.,.,.,3,14,.,.
CC(C)Cc1nc(SCc2cccnc2)c2c(=O)n(C)c(=O)n(C)c2n1,9,.,-12,63*,5,-9,i
CC(NC(=O)c1ncoc1-c1ccccc1Cl)c1ccccn1 (centres undefined),.,.,.,-36,2,.,.
COc1ccc(CN2C(=O)CN=C2Nc2cc(C)ccc2C)cc1,6,4,1,70*,10,-15,i
COc1ccc(C[C@H]2CN3C(=NC[C@@H]3C(C)C)N2CCNC(=O)CCC2CCCCC2)cc1,3,.,-1,0,.,-3,.
COCCNCC(=O)Nc1ncc(C)s1,.,.,.,25,20,.,.
Cc1ccccc1S(=O)(=O)c1c(C)cc(C)n(CC(C)C)c1=O,2,6,-16,70*,9,-10,+
CCC(CN1CCCCC1)NC(=O)Cc1ccc2c(c1)OCCCO2 (centres undefined),.,.,.,-42,5,.,.
COc1ccc(N(CC(=O)Nc2ccccc2C(=O)N2CCOCC2)S(C)(=O)=O)cc1,.,.,.,-3,9,.,.
CC(C)c1nc2ccccc2c2nn(CC(=O)N(C)C)c(=O)n12,.,.,.,12,.,.,.
c1ccc(CCc2cccnc2)nc1,.,.,.,74*,12,.,i
NCCc1c(-c2ccccc2)n(-c2ccccc2)c2ccccc12,19,.,5,72*,3,0,+
Cc1cc(NC(=O)Cn2nnc3sc4c(c3c2=O)CCC(C(C)(C)C)C4)no1 (centres undefined),-4,2,-10,51,7,-17,i
CCOC(=O)c1sc(NC(=O)c2ccc(C(C)C)cc2)c(C#N)c1C,.,.,.,11,13,.,.
CCc1nn(CC(=O)N2CCCC2)c(=O)c2cc3sccc3n12,.,.,.,-10,.,.,.
CCOC(=O)c1c(-c2ccc(C)o2)csc1NC(=O)CN1CCCCC1,10,.,-32,66*,4,-22,i
Cn1c(C(=O)Nc2cccc(C(F)(F)F)c2)cc2sccc21,.,.,.,-5,19,.,.
O=C(Cn1nc2c3ccccc3nc(C3CC3)n2c1=O)NC1CC1,.,.,.,-18,7,.,.
SMILES,NPY-Y1 antag,NPY-Y2 antag,NPY-Y1 PAM-ag,EP2 mod,EP2 antag,NPY-Y2 PAM-ag,EP2 cAMP induct
Cc1sc(NC(=O)Cc2ccc3c(c2)OCO3)nc1-c1ccc2c(c1)CCN2C(=O)c1cccc(F)c1,1,-1,6,72*,5,-3,i
Cc1ccc2[nH]c(=O)c(C(c3nnnn3CC3CCCO3)N3CCCC3)cc2c1 (centres undefined),.,.,.,-2,7,.,.
CCc1ccc(N2CC(C(=O)Nc3ccccn3)CC2=O)cc1 (centres undefined),.,.,.,-48,7,.,.
OC(Cc1ccccc1)(Cc1ccccc1)c1ccccc1,.,.,.,59,9,.,i
CCOC(=O)c1sc(NC(=O)COc2cc(Cl)ccc2Cl)c(C#N)c1C,.,.,.,-7,11,.,.
CCOC(=O)c1c(CC(C)C)csc1/N=C/C1C(=O)CCCC1=O,2,.,-4,68*,1,13,i
C=CCSc1nc2ccccc2c(=O)n1Cc1ccco1,.,.,.,70*,6,.,i
CCC(=O)N1CCCc2cc(C(O)CN3CCN(c4ccc(F)cc4)CC3)ccc21 (centres undefined),.,.,.,-32,8,.,.
CC1=NN(c2nc(-c3ccc(C)cc3)cs2)C(=O)C1N=Nc1ccc2ccccc2c1 (centres undefined),-1,2,2,7,11,9,.
C=CCOc1ccc2c(c1)C(=NO)c1cc(OCC=C)ccc1-2,2,3,-3,83*,8,7,+
CCc1nnc(NC(=O)c2ccc(S(=O)(=O)N3CCCCC3C)cc2)s1 (centres undefined),-5,0,13,12,-3,-5,.
CCCn1c(=O)c(C(=O)Nc2cccc(F)c2)c(O)c2ccccc21,.,.,.,-16,6,.,.
CCOC(=O)Cn1c(=O)oc2cc(S(=O)(=O)NC(C)(C)CC)ccc21,.,.,12,-17,4,5,.
CN1C(=O)/C(=C/c2ccccc2OCc2cccc(F)c2)N(C)C1=S,15,8,-23,70*,11,-10,+
CN=C1CC(SC)=C1c1ccc(C)cc1,-1,4,1,72*,56*,-5,+
O=C1CC(=C(c2ccccc2)c2ccccc2)C(=O)N1CCCCN1CCN(c2cccc(Cl)c2)CC1,16,8,11,37,16,1,.
N#Cc1cc(-c2cccc(Cl)c2)no1,.,.,.,-112,14,.,.
CCn1c(COc2ccc(Cl)cc2)nnc1SCC(=O)Nc1ccc2c(c1)OCO2,5,4,-8,65*,9,-10,i
CCOC(=O)c1sc(NC(=O)C(CC)c2ccccc2)nc1C (centres undefined),.,.,.,-30,11,.,.
C=CCn1c(-c2oc3nc(-c4ccccc4)cc(-c4ccccc4)c3c2N)n[nH]c1=S,0,2,12,61*,4,-1,i
Cc1cc(-c2cncnc2C2CCN(C(=O)c3cccnc3)CC2)on1,.,.,.,-5,.,.,.
Cc1ccc(/C=C/c2nc3ccccc3c(=O)n2CCc2ccccc2)cc1,-1,4,4,81*,1,6,+
Cc1ccc(-c2nc3ccccc3nc2Cl)cc1,3,.,-12,65*,8,-7,i
CC(=O)O[C@H]1C[C@@H](OC(C)=O)C(C)(C)C2C[C@@H](OC(C)=O)[C@]3(C)C([C@H](OC(C)=O)C[C@@]4(C)[C@H](c5ccoc5)OC(=O)[C@H]5O[C@]543)[C@]21C (some centres undefined),.,.,.,70*,9,.,+
CCc1ccc2[nH]c(=O)c(CN(CCCN3CCOCC3)C(=O)NC3CCCCC3)cc2c1,.,.,.,9,8,.,.
Cc1nc2sc3c(c2c2nnc(SCC(=O)NCc4ccc5c(c4)OCO5)n12)CCC(C)C3 (centres undefined),.,.,.,32,10,.,.
